Results published in ChEMBL document CHEMBL3351553 (J Med Chem, 2014).
Values after ≈ are worked out from the molar mass of the structure shown. Active and inactive are the calls of the source. No cut-off for these calls is given here.

Assays:
[1] = target: DNA gyrase (Staphylococcus aureus) (UniProt P0A0K8+P20831); experiment: Inhibition of Staphylococcus aureus DNA gyrase assessed as reduction in enzyme-catalyzed supercoiling of relaxed circular pBR322 DNA at 100 uM by agarose gel electrophoresis; assay type: protein-complex assay
Sequence of DNA gyrase (Staphylococcus aureus) (P0A0K8 2-644 limits assumed): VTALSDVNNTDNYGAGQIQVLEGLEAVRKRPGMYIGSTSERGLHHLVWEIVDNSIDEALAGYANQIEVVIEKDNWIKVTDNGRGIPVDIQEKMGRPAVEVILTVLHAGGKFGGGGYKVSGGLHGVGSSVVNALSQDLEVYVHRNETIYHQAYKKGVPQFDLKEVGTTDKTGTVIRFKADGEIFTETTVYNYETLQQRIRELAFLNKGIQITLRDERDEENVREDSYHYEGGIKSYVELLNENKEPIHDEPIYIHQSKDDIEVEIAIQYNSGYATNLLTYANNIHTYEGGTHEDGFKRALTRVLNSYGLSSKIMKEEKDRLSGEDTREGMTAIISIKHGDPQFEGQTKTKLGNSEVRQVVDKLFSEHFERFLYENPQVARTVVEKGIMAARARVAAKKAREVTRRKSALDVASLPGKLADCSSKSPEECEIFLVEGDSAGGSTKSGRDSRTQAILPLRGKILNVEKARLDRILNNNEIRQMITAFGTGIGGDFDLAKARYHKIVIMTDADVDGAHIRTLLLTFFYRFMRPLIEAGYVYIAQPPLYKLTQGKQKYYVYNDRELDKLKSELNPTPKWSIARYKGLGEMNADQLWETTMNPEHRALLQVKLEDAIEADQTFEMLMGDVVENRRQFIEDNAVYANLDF
Sequence of DNA gyrase (Staphylococcus aureus) (P20831 whole entry partner): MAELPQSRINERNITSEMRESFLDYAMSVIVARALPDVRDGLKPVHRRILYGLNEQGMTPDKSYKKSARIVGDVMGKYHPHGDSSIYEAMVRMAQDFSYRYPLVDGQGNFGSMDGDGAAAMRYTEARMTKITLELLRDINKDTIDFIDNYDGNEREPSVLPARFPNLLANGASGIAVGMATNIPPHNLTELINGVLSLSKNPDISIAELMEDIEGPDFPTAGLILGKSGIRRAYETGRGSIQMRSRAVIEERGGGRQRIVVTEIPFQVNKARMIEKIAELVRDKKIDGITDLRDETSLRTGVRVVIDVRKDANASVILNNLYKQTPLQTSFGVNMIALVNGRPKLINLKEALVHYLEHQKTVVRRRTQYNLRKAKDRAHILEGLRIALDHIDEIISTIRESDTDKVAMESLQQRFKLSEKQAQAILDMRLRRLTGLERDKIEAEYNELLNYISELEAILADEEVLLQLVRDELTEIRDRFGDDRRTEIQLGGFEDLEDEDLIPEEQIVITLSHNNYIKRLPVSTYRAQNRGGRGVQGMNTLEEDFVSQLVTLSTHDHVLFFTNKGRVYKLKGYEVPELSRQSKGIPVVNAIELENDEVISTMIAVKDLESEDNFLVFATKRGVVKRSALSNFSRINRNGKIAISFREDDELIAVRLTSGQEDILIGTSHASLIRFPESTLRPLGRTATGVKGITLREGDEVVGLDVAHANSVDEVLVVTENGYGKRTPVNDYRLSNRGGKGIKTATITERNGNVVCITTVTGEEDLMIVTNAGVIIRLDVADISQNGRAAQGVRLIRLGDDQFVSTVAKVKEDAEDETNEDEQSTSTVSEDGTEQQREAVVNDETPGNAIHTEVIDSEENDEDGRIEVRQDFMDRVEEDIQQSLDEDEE
In short: (§1)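 Recombinant S. aureus gyrase kit, 0.5 U enzyme, relaxed pBR322 (250 ng/μL) in 40 mM HEPES·KOH pH 7.6, 10 mM Mg acetate, 10 mM DTT, 2 mM ATP, 500 mM K glutamate, 0.5 mg/mL albumin; 37 °C, 30 min.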

Escherichia coli [2] = experiment: Antimicrobial activity against Escherichia coli 8314 incubated for 16 hrs by CLSI based method; assay type: functional; conditions: Escherichia coli, 8314, 16 h
Escherichia coli [3] = experiment: Antimicrobial activity against tolC and imp(-) containing Escherichia coli incubated for 16 hrs by CLSI based method; assay type: functional
Staphylococcus aureus [4] = experiment: Antimicrobial activity against vancomycin intermediate-resistant Staphylococcus aureus Mu50 incubated for 16 hrs by CLSI based method; assay type: functional; conditions: Mu50, 16 h
Enterococcus faecium = experiment: Antimicrobial activity against Enterococcus faecium 824-05 incubated for 16 hrs by CLSI based method; assay type: functional; conditions: 824-05, 16 h
Staphylococcus aureus [5] = experiment: Antimicrobial activity against methicillin-resistant Staphylococcus aureus USA300 NRS384 incubated for 16 hrs by CLSI based method; assay type: functional; conditions: USA300 NRS384, 16 h
DNA gyrase = DNA gyrase (Staphylococcus aureus, UniProt P0A0K8+P20831); experiment: Inhibition of Staphylococcus aureus DNA gyrase assessed as reduction in enzyme-catalyzed supercoiling of relaxed circular pBR322 DNA by agarose gel electrophoresis; assay type: protein-complex assay; in short: as §1
Sequence of DNA gyrase (P0A0K8 whole entry): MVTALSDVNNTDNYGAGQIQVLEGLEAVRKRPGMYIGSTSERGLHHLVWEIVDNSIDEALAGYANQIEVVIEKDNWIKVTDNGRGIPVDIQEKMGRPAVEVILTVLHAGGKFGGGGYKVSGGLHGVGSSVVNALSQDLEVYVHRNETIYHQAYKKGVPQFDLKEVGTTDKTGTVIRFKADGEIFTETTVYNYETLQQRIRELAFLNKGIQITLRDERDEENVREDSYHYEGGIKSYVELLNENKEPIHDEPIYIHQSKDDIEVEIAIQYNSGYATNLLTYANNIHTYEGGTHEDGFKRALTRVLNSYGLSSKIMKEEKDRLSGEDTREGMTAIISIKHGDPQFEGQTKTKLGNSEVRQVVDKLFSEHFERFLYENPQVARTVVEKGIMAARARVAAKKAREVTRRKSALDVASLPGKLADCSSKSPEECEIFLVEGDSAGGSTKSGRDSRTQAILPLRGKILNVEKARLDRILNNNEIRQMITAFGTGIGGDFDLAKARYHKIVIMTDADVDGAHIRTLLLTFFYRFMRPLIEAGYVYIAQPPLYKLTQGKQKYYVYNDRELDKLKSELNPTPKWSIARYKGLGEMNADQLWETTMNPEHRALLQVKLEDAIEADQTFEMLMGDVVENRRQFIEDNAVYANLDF
Sequence of DNA gyrase (P20831 whole entry): as the sequence (P20831 whole entry partner) above

Acinetobacter baumannii = experiment: Antimicrobial activity against Acinetobacter baumannii 983709 incubated for 16 hrs by CLSI based method; assay type: functional; conditions: Acinetobacter baumannii, 983709, 16 h
Staphylococcus aureus [6] = experiment: Antimicrobial activity against vancomycin-resistant Staphylococcus aureus VRSA1 incubated for 16 hrs by CLSI based method; assay type: functional; conditions: VRSA1, 16 h
[7] = Inhibition of Staphylococcus aureus topoisomerase 4 assessed as reduction in decatenation of kDNA at 100 to 500 uM by gel electrophoresis method
In short: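 Compounds were in DMSO, with water or DMSO as vehicle controls. Reactions were stopped with STEB plus chloroform:isoamyl alcohol and run on 1% agarose TAE gels stained with ethidium bromide. IC50 was taken from densitometry against reactions with and without enzyme.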

Staphylococcus aureus [8] = experiment: Antimicrobial activity against methicillin-resistant Staphylococcus aureus USA300-0114 incubated for 16 hrs by CLSI based method; assay type: functional; conditions: USA300-0114, 16 h
Klebsiella pneumoniae = experiment: Antimicrobial activity against Klebsiella pneumoniae CKP4 incubated for 16 hrs by CLSI based method; assay type: functional; conditions: CKP4, 16 h
Staphylococcus aureus [9] = experiment: Antimicrobial activity against ciprofloxacin-resistant Staphylococcus aureus CRC61 incubated for 16 hrs by CLSI based method; assay type: functional; conditions: CRC61, 16 h
[10] = target: Voltage-gated inwardly rectifying potassium channel KCNH2 (Homo sapiens, UniProt Q12809)
Sequence of Voltage-gated inwardly rectifying potassium channel KCNH2 (Q12809 whole entry): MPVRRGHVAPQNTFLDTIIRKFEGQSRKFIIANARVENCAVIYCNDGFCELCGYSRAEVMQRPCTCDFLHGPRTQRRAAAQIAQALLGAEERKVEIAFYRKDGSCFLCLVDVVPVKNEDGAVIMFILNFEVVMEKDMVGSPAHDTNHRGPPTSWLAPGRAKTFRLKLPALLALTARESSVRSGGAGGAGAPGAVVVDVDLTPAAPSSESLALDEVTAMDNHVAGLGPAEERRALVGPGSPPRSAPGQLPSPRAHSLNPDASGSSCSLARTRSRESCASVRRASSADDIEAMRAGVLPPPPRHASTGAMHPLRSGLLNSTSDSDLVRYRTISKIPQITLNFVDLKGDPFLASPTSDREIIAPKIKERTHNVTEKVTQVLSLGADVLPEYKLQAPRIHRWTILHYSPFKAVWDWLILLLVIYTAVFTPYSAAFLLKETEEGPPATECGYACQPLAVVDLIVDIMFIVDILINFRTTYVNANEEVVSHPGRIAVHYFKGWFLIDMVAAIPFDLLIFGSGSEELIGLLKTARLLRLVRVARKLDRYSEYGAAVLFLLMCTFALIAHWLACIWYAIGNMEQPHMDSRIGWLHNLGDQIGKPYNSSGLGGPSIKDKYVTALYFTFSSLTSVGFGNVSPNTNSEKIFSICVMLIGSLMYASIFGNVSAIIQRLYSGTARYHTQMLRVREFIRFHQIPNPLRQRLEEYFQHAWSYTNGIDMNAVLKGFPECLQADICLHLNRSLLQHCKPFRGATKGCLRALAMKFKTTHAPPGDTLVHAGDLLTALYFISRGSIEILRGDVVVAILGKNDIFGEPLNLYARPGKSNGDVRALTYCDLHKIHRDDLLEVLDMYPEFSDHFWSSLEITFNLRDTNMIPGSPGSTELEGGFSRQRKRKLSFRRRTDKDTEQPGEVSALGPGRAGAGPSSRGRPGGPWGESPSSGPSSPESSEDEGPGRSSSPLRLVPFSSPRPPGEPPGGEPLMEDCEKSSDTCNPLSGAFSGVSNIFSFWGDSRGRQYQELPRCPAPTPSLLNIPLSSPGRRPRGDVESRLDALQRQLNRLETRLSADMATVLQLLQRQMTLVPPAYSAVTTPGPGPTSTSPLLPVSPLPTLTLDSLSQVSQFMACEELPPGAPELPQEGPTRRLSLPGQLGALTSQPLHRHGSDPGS

[11] = target: T1, Ribonuclease J 2 (Staphylococcus aureus (strain COL)) (UniProt Q5HGF6); experiment: Inhibition of Staphylococcus aureus RNAse J2
T1 sequence (whole entry): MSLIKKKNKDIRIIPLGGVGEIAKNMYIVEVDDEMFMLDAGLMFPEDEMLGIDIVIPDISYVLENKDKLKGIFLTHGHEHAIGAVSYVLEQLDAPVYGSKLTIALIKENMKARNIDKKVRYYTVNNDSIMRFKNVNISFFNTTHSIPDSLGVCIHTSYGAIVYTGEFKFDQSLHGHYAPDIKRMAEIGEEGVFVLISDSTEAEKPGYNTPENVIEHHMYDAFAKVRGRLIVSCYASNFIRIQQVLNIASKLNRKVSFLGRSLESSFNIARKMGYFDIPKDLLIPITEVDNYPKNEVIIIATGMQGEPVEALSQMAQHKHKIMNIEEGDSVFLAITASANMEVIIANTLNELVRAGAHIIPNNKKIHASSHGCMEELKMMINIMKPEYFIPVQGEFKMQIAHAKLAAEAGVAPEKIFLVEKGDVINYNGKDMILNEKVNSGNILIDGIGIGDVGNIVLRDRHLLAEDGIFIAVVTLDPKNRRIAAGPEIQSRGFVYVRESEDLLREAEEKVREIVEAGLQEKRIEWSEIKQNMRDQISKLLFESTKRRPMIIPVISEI

[12] = target: T2, Ribonuclease P protein component (Staphylococcus aureus (strain COL)) (UniProt Q5HCI2); experiment: Inhibition of Staphylococcus aureus RnpA
T2 sequence (whole entry): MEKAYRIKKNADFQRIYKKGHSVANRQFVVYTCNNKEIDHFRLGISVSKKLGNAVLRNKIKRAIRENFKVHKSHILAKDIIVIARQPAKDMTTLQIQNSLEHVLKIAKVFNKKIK

Staphylococcus aureus [13] = experiment: Antimicrobial activity against Staphylococcus aureus U1 incubated for 16 hrs by CLSI based method; assay type: functional; conditions: U1, 16 h
[14] = test system: Mycobacterium tuberculosis; experiment: Antimicrobial activity against Mycobacterium tuberculosis mc2 6020 incubated for 16 hrs by alamar blue assay; assay type: functional; conditions: mc2 6020, 16 h
Staphylococcus aureus [15] = experiment: Antimicrobial activity against Staphylococcus aureus UAMS1 incubated for 16 hrs by CLSI based method; assay type: functional; conditions: UAMS1, 16 h

Q: Which inhibition [1] does the source give for `O=C(O)c1cn(C2CC2)c2cc(N3CCNCC3)c(F)cc2c1=O` here?
A: Active

Q: What does the source list for `OC(c1ccccc1)(c1ccccc1)C1CCN(Cc2ccc(-c3ccccc3)cc2)CC1`?
A: MIC (Escherichia coli [2]): > 256 µg/mL; MIC (Escherichia coli [3]): 2 µg/mL (≈ 4.61 µM); MIC (Staphylococcus aureus [4]): 8 µg/mL (≈ 18.5 µM); MIC (Enterococcus faecium): 8 µg/mL (≈ 18.5 µM); inhibition [1]: Active; MIC (Staphylococcus aureus [5]): 4 µg/mL (≈ 9.23 µM); IC50 (DNA gyrase): 125 µM; MIC (Acinetobacter baumannii): > 256 µg/mL; MIC (Staphylococcus aureus [6]): 8 µg/mL (≈ 18.5 µM); IC50 [7]: 160 µM; MIC (Staphylococcus aureus [8]): 8 µg/mL (≈ 18.5 µM); MIC (Klebsiella pneumoniae): > 256 µg/mL; MIC (Staphylococcus aureus [9]): 4 µg/mL (≈ 9.23 µM); IC50 [10]: 0.21 µM

Q: Which inhibition [11] does the source give for `CC(C)(C)c1ccc(C(O)CCCN2CCC(C(O)(c3ccccc3)c3ccccc3)CC2)cc1` (centres undefined) [TERFENADINE] here?
A: inactive

Q: And the inhibition [12]?
A: inactive

Q: And the IC50 [7]?
A: 206 µM

Q: Which MIC (Escherichia coli [2]) does the source give for `OC(c1ccccc1)(c1ccccc1)C1CCN(CCCOc2ccc(-c3ccccc3)cc2)CC1` here?
A: > 128 µg/mL

Q: What about the MIC (Escherichia coli [3]) of the same compound?
A: 4 µg/mL (≈ 8.37 µM)

Q: What about the inhibition [1] of the same compound?
A: Active

Q: What about the MIC (Staphylococcus aureus [13]) of the same compound?
A: 1 µg/mL (≈ 2.09 µM)

Q: And the MIC (Staphylococcus aureus [5])?
A: 2 µg/mL (≈ 4.19 µM)

Q: And the IC50 (DNA gyrase)?
A: 50 µM

Q: What about the MIC (Acinetobacter baumannii) of the same compound?
A: > 128 µg/mL

Q: And the MIC (Staphylococcus aureus [6])?
A: 2 µg/mL (≈ 4.19 µM)

Q: What about the IC50 [7] of the same compound?
A: 160 µM

Q: What about the MIC (Klebsiella pneumoniae) of the same compound?
A: > 128 µg/mL

Q: And the MIC [14]?
A: 1 µg/mL (≈ 2.09 µM)

Q: And the IC50 [10]?
A: 0.14 µM

Q: What about the MIC (Staphylococcus aureus [15]) of the same compound?
A: 1 µg/mL (≈ 2.09 µM)

Q: With `CC(C)(C)c1ccc(C(=O)N2CCC(C(O)(c3ccccc3)c3ccccc3)CC2)cc1` as the compound, how does the IC50 (DNA gyrase) read?
A: 93 µM

Q: What about the IC50 [7] of the same compound?
A: > 333 µM

Q: What about the MIC (Staphylococcus aureus [15]) of the same compound?
A: > 256 µg/mL
